As usually defined, the GI50 is the concentration that inhibits growth by half. Low values mean greater sensitivity of the cells, high ones lower sensitivity of the cells.

In test [1] the test system is MCF7. Put plainly: Induction of apoptosis in human MCF7 cells assessed as single-strand DNA break at 2 uM after 24 hrs by comet assay relative to control. Format: functional. A digest of the protocol:
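Alkaline comet assay in MCF-7 cells after 24 h at 2 µM. Electrophoresis 20 min at 40 V in 0.5% TBE pH 8, SYBR Green I stain, fluorescence microscopy; percentage of cells with tails scored.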

For test [2], the system named is MCF7. In words: Cell cycle arrest in human MCF7 cells assessed as accumulation at G2/M phase at 2 uM after 24 hrs by propidium iodide staining based flow cytometry (reference value: 26.42%). Format: functional. A general note: Flow cytometry measures light scatter and fluorescence of single cells or particles in a stream.
Test [3] relates to MCF7. Put plainly: Cell cycle arrest in human MCF7 cells assessed as accumulation at G1 phase at 2 uM after 24 hrs by propidium iodide staining based flow cytometry (reference value: 60.5%). Format: functional.
Test [4] deals with MCF7. Put plainly: Cytotoxicity against human MCF7 cells at 2 to 4 uM after 24 hrs by MTT assay. Format: functional, cell-based. A digest of the protocol:
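MCF-7 cells in DMEM with 10% fetal calf serum and penicillin/streptomycin, seeded at 10,000 cells/well and incubated overnight. Treated at 2 and 4 µM for 24 h, then medium replaced with MTT and incubated 2 h at 37 °C. Formazan dissolved in extraction buffer and read at 570 nm.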
(In general: Tetrazolium dyes change colour on reduction, which living cells bring about.)

Test [5] deals with MCF7. Put plainly: Induction of apoptosis in human MCF7 cells assessed as double-strand DNA breaks at 2 uM after 24 hrs measured as phosphorylation at ser-139 on H2AX protein by immunostaining relative to control. Format: functional. The gist of the method: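 MCF-7 cells on coverslips treated 24 h at 2 µM, fixed in 4% paraformaldehyde for 20 min at room temperature, blocked with 1% BSA for 60 min. Anti-γ-H2AX (Ser139) antibody at 1:100 for 2 h at room temperature, then FITC-conjugated anti-rabbit secondary for 1 h. Foci-positive cells scored as percentage against DMSO control.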

Test [6] has as its system MCF7. In words: Cell cycle arrest in human MCF7 cells assessed as accumulation at GO phase at 2 uM after 24 hrs by propidium iodide staining based flow cytometry (reference value: 6.09%). Format: functional.
Test [7] has as its system MCF7. In words: Cell cycle arrest in human MCF7 cells assessed as accumulation at S phase at 2 uM after 24 hrs by propidium iodide staining based flow cytometry (reference value: 6.99%). Format: functional.
Test [8] in a line: Cytotoxicity against human DWD cells after 48 hrs by sulforhodamine B assay. Format: functional. The gist of the method: (§1)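 SRB growth assay, 48 h continuous exposure. Cells grown in DMEM with 10% FBS and 2 mM L-glutamine, plated at densities set by doubling time, preincubated 24 h at 37 °C, 5% CO2. Four concentrations (0.1, 1, 10, 100 µM) in triplicate wells. TCA fixation, 0.4% SRB staining, absorbance at 540 nm against 690 nm reference. GI50 from time-zero-corrected growth; repeated three times.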
On the technique in general: In SRB staining, fixed cells bind dye roughly in proportion to their protein.

For test [9], the system named is ZR-75-1. Put plainly: Cytotoxicity against human ZR-75-1 cells after 48 hrs by sulforhodamine B assay. The settings on record: ZR-75-1, 48 h. Format: functional. A digest of the protocol:
as §1

In test [10] the test system is A549. In words: Cytotoxicity against human A549 cells after 48 hrs by sulforhodamine B assay. Format: functional. The settings on record: A549, 48 h. The gist of the method: as §1
Test [11] has as its system HOP-62. In words: Cytotoxicity against human HOP62 cells after 48 hrs by sulforhodamine B assay. Format: functional. The settings on record: HOP-62, 48 h. The gist of the method:
as §1

The nature of test [12]: Cytotoxicity against human Gurav cells after 48 hrs by sulforhodamine B assay. Format: functional. The gist of the method: as §1
The test system of test [13] is A2780. Put plainly: Cytotoxicity against human A2780 cells after 48 hrs by sulforhodamine B assay. Format: functional. The settings on record: A2780, 48 h. A digest of the protocol: as §1
Test [14] deals with COLO 205. In words: Cytotoxicity against human COLO205 cells after 48 hrs by sulforhodamine B assay. Format: functional. The settings on record: COLO 205, 48 h. The gist of the method: as §1
Test [15] deals with MCF7. Put plainly: Cytotoxicity against human MCF7 cells after 48 hrs by sulforhodamine B assay. The settings on record: MCF7, 48 h. Format: functional. The gist of the method:
as §1

Active and inactive are the calls of the source. No cut-off for these calls is given here.

`COc1ccccc1/C(=C\c1ccc([N+](=O)[O-])cc1)C(=O)O`: the Activity in test [1] is recorded as 20%; in test [2], 20.12%; in [3], 66.28%; in [5] it was 30%; in test [6], 3.07%; in test [7] it was 10.53%. Moreover, the result in test [4] was inactive.
With `COc1cc(/C(=C\c2ccc(O)cc2)C(=O)N[C@@H]2c3cc4c(cc3[C@@H](c3cc(OC)c(OC)c(OC)c3)[C@H]3C(=O)OC[C@@H]32)OCO4)cc(OC)c1OC`, the GI50 amounted to 2700 nM in test [8]; 2700 nM in [9]; 2300 nM in test [10]; 2600 nM in test [11]; 2700 nM in test [12].
Take `COc1cc(/C(=C\c2ccc([N+](=O)[O-])cc2)C(=O)N[C@@H]2c3cc4c(cc3[C@@H](c3cc(OC)c(OC)c(OC)c3)[C@H]3C(=O)OC[C@@H]32)OCO4)cc(OC)c1OC`: the GI50 in test [8] was found to be 2400 nM; in test [13], 2600 nM; in test [9], 2200 nM; in [14], 2100 nM; in test [11], 2700 nM; in test [12], 2100 nM.
Take `COc1ccc(/C=C(/C(=O)N[C@@H]2c3cc4c(cc3[C@@H](c3cc(OC)c(OC)c(OC)c3)[C@H]3C(=O)OC[C@@H]32)OCO4)c2cc(OC)c(OC)c(OC)c2)cc1F`: the GI50 came to 2700 nM in [15] and 2400 nM in [14].
On to `COc1cc(/C(=C\c2cccc([N+](=O)[O-])c2)C(=O)N[C@@H]2c3cc4c(cc3[C@@H](c3cc(OC)c(OC)c(OC)c3)[C@H]3C(=O)OC[C@@H]32)OCO4)cc(OC)c1OC`, for which the GI50 in test [8] is < 100 nM; in test [13], 2500 nM; in test [15], 2700 nM; in [10], 2400 nM; in test [11], 170 nM; in test [12], 2100 nM.
As for `COc1ccc(/C=C(/C(=O)N[C@@H]2c3cc4c(cc3[C@@H](c3cc(OC)c(OC)c(OC)c3)[C@H]3C(=O)OC[C@@H]32)OCO4)c2cc(OC)c(OC)c(OC)c2)cc1[N+](=O)[O-]`, the GI50 stood at 2900 nM in [8]; 2500 nM in test [13]; 2200 nM in test [9]; 2700 nM in test [14]; 2300 nM in [11]; 2600 nM in test [12].
Regarding `COc1ccc(F)c(/C=C(/C(=O)N[C@@H]2c3cc4c(cc3[C@@H](c3cc(OC)c(OC)c(OC)c3)[C@H]3C(=O)OC[C@@H]32)OCO4)c2cc(OC)c(OC)c(OC)c2)c1`, the GI50 in [9] is 2700 nM; in test [12] it was 2500 nM.
Consider `COc1ccccc1/C=C(/C(=O)N[C@@H]1c2cc3c(cc2[C@@H](c2cc(OC)c(OC)c(OC)c2)[C@H]2C(=O)OC[C@@H]21)OCO3)c1ccc([N+](=O)[O-])cc1`, for which the result in [4] was Active.
As to `COc1ccc(/C=C(/C(=O)N[C@@H]2c3cc4c(cc3[C@@H](c3cc(OC)c(OC)c(OC)c3)[C@H]3C(=O)OC[C@@H]32)OCO4)c2cc(OC)c(OC)c(OC)c2)c(F)c1`, the GI50 in [8] is 190 nM; in test [13], 2700 nM; in test [9], 2500 nM; in [15], 2400 nM; in test [10] it was 2100 nM; in test [11] it was 170 nM. In test [12], this molecule yielded a GI50 of 180 nM.
Turning to `COc1ccc(/C=C(/C(=O)N[C@@H]2c3cc4c(cc3[C@@H](c3cc(OC)c(OC)c(OC)c3)[C@H]3C(=O)OC[C@@H]32)OCO4)c2cc(OC)c(OC)c(OC)c2)cc1`, the GI50 was 2300 nM in test [8]; 2500 nM in test [13]; 2900 nM in [9]; 2900 nM in test [15]; 170 nM in test [14]; 2200 nM in test [12].
As to `COc1cc(/C=C(/C(=O)N[C@@H]2c3cc4c(cc3[C@@H](c3cc(OC)c(OC)c(OC)c3)[C@H]3C(=O)OC[C@@H]32)OCO4)c2cc(OC)c(OC)c(OC)c2)ccc1O`, the GI50 in [9] came out at 2900 nM; in [10] it was 2400 nM; in test [11], 2500 nM.
Turning to `COc1ccc(/C=C\c2cc(OC)c(OC)c(OC)c2)cc1O` [COMBRETASTATIN A4], the Activity in test [2] came to 84.41%; in [3], 2.49%; in test [5], 50%; in [6], 5.07%; in [7], 8.03%.
With `COc1cc([C@@H]2c3cc4c(cc3[C@H](O)[C@H]3COC(=O)[C@H]23)OCO4)cc(OC)c1OC` [PODOFILOX], the Activity in test [2] was 86.59%; in [3] it was 2.38%; in test [6], 5.9%; in [7], 5.13%. For the same molecule, the outcome in test [4] and in test [5] was inactive.
Regarding `COc1cc([C@@H]2c3cc4c(cc3[C@@H](O[C@@H]3O[C@@H]5CO[C@@H](C)O[C@H]5[C@H](O)[C@H]3O)[C@H]3COC(=O)[C@H]23)OCO4)cc(OC)c1O` [ETOPOSIDE], the GI50 in test [8] came out at 600 nM; in test [13], 1300 nM; in [9], 200 nM; in [15], 2100 nM; in [14] it was 130 nM; in test [10], 3080 nM. The GI50 in test [11] came out at 800 nM; in test [12], 500 nM. In addition, the Activity amounted to 10% in test [1]; 62.86% in test [2]; 17.29% in [3]; 70% in test [5]; 7.54% in test [6]; 12.31% in test [7]. Moreover, the result in [4] was Active.
In the case of `COc1ccc(/C=C(/C(=O)N[C@@H]2c3cc4c(cc3[C@@H](c3cc(OC)c(OC)c(OC)c3)[C@H]3C(=O)OC[C@@H]32)OCO4)c2cc(OC)c(OC)c(OC)c2)cc1O`, the GI50 in test [10] and in test [11] was 2900 nM throughout.
As for `COc1cc(/C=C(/C(=O)N[C@@H]2c3cc4c(cc3[C@@H](c3cc(OC)c(OC)c(OC)c3)[C@H]3C(=O)OC[C@@H]32)OCO4)c2cc(OC)c(OC)c(OC)c2)ccc1F`, the GI50 in test [9] was 2200 nM; in test [11], 2500 nM; in test [12] it was 2400 nM.
As for `COc1cccc(/C=C(/C(=O)N[C@@H]2c3cc4c(cc3[C@@H](c3cc(OC)c(OC)c(OC)c3)[C@H]3C(=O)OC[C@@H]32)OCO4)c2cc(OC)c(OC)c(OC)c2)c1`, the GI50 is 2200 nM in test [8]; < 100 nM in test [13]; 180 nM in [9]; < 100 nM in test [15]; 2700 nM in [10]; 180 nM in [11]. The GI50 in [12] was determined as 2100 nM. Moreover, the Activity was determined as 36.35% in test [2], 52.49% in test [3], 4.83% in test [6] and 6.43% in test [7]. Moreover, in [4], the result was Active.
As to `COc1cc(/C(=C\c2ccc(O)c([N+](=O)[O-])c2)C(=O)N[C@@H]2c3cc4c(cc3[C@@H](c3cc(OC)c(OC)c(OC)c3)[C@H]3C(=O)OC[C@@H]32)OCO4)cc(OC)c1OC`, the GI50 was < 100 nM in [8]; 2200 nM in test [13]; 180 nM in [9]; 2700 nM in [15]; 2000 nM in test [14]; 190 nM in test [11]. Moreover, it took 190 nM to inhibit growth in [12] by half (GI50).
Take `COc1ccccc1/C=C(/C(=O)N[C@@H]1c2cc3c(cc2[C@@H](c2cc(OC)c(OC)c(OC)c2)[C@H]2C(=O)OC[C@@H]21)OCO3)c1ccccc1[N+](=O)[O-]`: the result in test [4] was Active.
Turning to `COc1cccc2c1C(=O)c1c(O)c3c(c(O)c1C2=O)C[C@@](O)(C(=O)CO)C[C@@H]3O[C@H]1C[C@H](N)[C@H](O)[C@H](C)O1` [DOXORUBICIN], the GI50 in [8] is < 100 nM; in test [13], < 100 nM; in [9], 110 nM; in [15] it was 130 nM; in test [14], < 100 nM; in test [10] it was < 100 nM. Further, the GI50 in test [11] was 150 nM; in [12] it was < 100 nM.

The values are drawn from ChEMBL document CHEMBL1811806, “Synthesis and biological evaluation of 4β-acrylamidopodophyllotoxin congeners as DNA damaging agents” (2011).
